From PubChem BioAssay
Results filed as inconclusive are left out.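 How the source made its calls, unless noted: active means cell viability at or below a set limit in both duplicate runs, the limit being the all-compound median minus 4 SD (cut at about 23% in these data, passing the limit was not always enough); inconclusive means no clear call, values can overlap the other calls; inactive means the rest.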

Legend:
[1] = S. cerevisiae growth inhibition in permissive medium (OD615), pilot counter-assay for S. cerevisiae lifespan shortening project, permissive growth control (AID 705;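 active means growth inhibition above 25% in both replicates, a cutoff set 3 SD above the mean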); conditions: OD615, 24 h, at 10 µM, active compounds read high
Summary of the method: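 System: Engineered DeaD yeast | Buffer or medium: SC raffinose/galactose permissive medium | Incubation: Cells pre-grown 4 h, then 24 h compound exposure, 30 °C humidified | Measured by: Absorbance (optical density) at 615 nm | Read-out: Reduction in yeast growth (OD615)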

[2] = S. cerevisiae growth inhibition in restrictive medium, OD615, pilot screen, restrictive growth control, yeast lifespan reduction project (AID 706;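 active means growth inhibition above a set limit, 3 SD over mean compound inhibition, in both replicates, cut at about 43% in these data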;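 further: modified DeaD lifespan yeast strain shifted to restrictive glucose medium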); conditions: OD615, 48 h, at 10 µM, active compounds read high
Summary of the method: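 Material: modified S. cerevisiae; Medium: glucose-based CSMM-D restrictive medium; Compound dosing: one concentration, 10 µM final, 0.25% DMSO; Incubation: 48 h compound exposure at 30 °C; Measured by: OD615.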

[3] = doxorubicin toxicity protection in MRP-1 cells – H69AR cells, CellTiter-Glo, duplicate, MRP-1 activator project, pilot screen (AID 807;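 active means viability increase at or above a cutoff of the median across tested compounds plus 3 SD, cut at about 8.5% in these data, passing the limit was not always enough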;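 further: compound pretreatment 18-22 h then 72 h combined with doxorubicin; 0% = doxorubicin alone and 100% = vehicle without doxorubicin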); conditions: H69AR viability with doxorubicin, CellTiter-Glo luminescence; at 10 µM; active compounds read high
[4] = viability of HCT116 without oncogenic beta-catenin – human colon tumor cells, pilot screen (AID 823); conditions: HCT116 beta-catenin knockout viability, CellTiter-Glo, 60 h; at 10 µM; active compounds read low;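 further: 0% = wells killed by 20 µM Hyamine and 100% = untreated DMSO cell wells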
[5] = viability of PTEN-null HCT116 cells – cell-based, HCT116 clonal line, CellTiter-Glo, pilot screen (AID 824;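 active means viability at or below 27.92% in each of two runs, the all-compound median minus 4 SD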;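 further: 0% = 20 µM Hyamine control and 100% = vehicle cell control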); conditions: HCT116 PTEN-deleted viability, 60 h, at 10 µM, active compounds read low
[6] = RAM pathway blockade in budding yeast – dse1pr::URA3 reporter, 5-FOA selection, pilot screen (AID 869;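 active means inhibition over a set limit, the all-compound mean plus 3 SD, in both replicate runs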;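 further: 0% = DMSO wells with no growth and 100% = 10 µM 1-NA-PP1 with full growth; RAM network block rescues cells from 5-FOA so hits raise OD615 growth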); conditions: S. cerevisiae dse1pr::URA3 5-FOA growth, OD615, 2 d; at 10 µM; active compounds read high; strain carries analog-sensitive mutant Cbk1 kinase
[7] = RAM signaling pathway blockade in yeast – S. cerevisiae, Pdr1DBD-CYC8 efflux-inhibited sensitized strain, primary screen (AID 1298;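 active means RAM network inhibition above 8.4% in each of two replicates, 3 SD over the compound average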;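 further: 0% = DMSO untreated cells without growth and 100% = 10 µM 1-NA-PP1 full growth; higher means more yeast growth rescued from 5-FOA killing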); conditions: S. cerevisiae cbk1-as DSE1-URA3 strain, 5-FOA growth OD615, 2 d; at 50 µM; active compounds read high

COc1ccc(N2C(=O)C3CCCN3C2c2cccc(C)c2)cc1 (stereo not drawn)
inactive: growth inhibition [1] 2.65% | growth inhibition [2] 15% | viability increase [3] -3.13% | viability [4] 97.4% | viability [5] 100% | inhibition [6] 1.83% | RAM network inhibition [7] -1.25%

CCN1CCN(c2cc(=O)n(C3CCCCC3)c(=O)[nH]2)CC1
inactive: growth inhibition [1] -13.3% | growth inhibition [2] -10.1% | viability increase [3] 0.11% | viability [4] 104% | viability [5] 102% | inhibition [6] 1.2% | RAM network inhibition [7] 2.53%

COc1ccc(NC(=O)c2cnn3c(C(F)(F)F)cc(-c4ccco4)nc23)cc1OC
inactive: growth inhibition [1] -11.5% | growth inhibition [2] -12.4% | viability increase [3] -0.73% | viability [4] 96.5% | viability [5] 93% | inhibition [6] 1.89% | RAM network inhibition [7] 2.09%

O/N=C1/CCc2cccc3cccc1c23
inactive: growth inhibition [1] -11.1% | growth inhibition [2] 0.79% | viability increase [3] -3.93% | viability [4] 96.1% | viability [5] 103% | inhibition [6] 2.06% | RAM network inhibition [7] -0.11%

CCn1cc(S(=O)(=O)CC(=O)Nc2ccc3c(c2)OCCO3)c2ccccc21
inactive: growth inhibition [1] -12.1% | growth inhibition [2] -19.9% | viability increase [3] 0.14% | viability [4] 101% | viability [5] 95.3% | inhibition [6] 2.54% | RAM network inhibition [7] 9.35%

COc1ccc(N2CCN(C(=O)C34CCC(C)(C(=O)C3)C4(C)C)CC2)cc1 (stereo not drawn)
inactive: growth inhibition [1] -1.5% | growth inhibition [2] 0.815% | viability increase [3] -0.51% | viability [4] 88% | viability [5] 91.8% | inhibition [6] 1.86% | RAM network inhibition [7] -0.21%

COc1ccc(C2CC(c3cccc(Cl)c3)n3nc(N)nc3N2)cc1 (stereo not drawn)
inactive: growth inhibition [1] -3.22% | growth inhibition [2] -3.25% | viability increase [3] -0.53% | viability [4] 99.8% | viability [5] 89.9% | inhibition [6] 1.37% | RAM network inhibition [7] 2.3%

CSc1ccc(CN2CCC(O)CC2)cc1
inactive: growth inhibition [1] -12.7% | growth inhibition [2] -15.8% | viability increase [3] -0.93% | viability [4] 102% | viability [5] 100% | inhibition [6] 1.4% | RAM network inhibition [7] 5.11%

CCN(CCNC(=O)Cn1c(=O)sc2ccccc21)c1ccccc1
inactive: growth inhibition [1] -10.6% | growth inhibition [2] 2.42% | viability increase [3] -3.76% | viability [4] 92.2% | viability [5] 84.9% | inhibition [6] 1.57% | RAM network inhibition [7] 2.04%

CNc1nc(C)nc(-c2ccccc2O)n1
inactive: growth inhibition [1] -3.62% | growth inhibition [2] 7.31% | viability increase [3] -0.19% | viability [4] 98.5% | viability [5] 92.8% | inhibition [6] 0.84% | RAM network inhibition [7] 4.49%

Cn1c(NC(=O)C2CCCC2)cc(=O)n(C)c1=O
inactive: growth inhibition [1] 0.48% | growth inhibition [2] -4.17% | viability increase [3] -0.06% | viability [4] 105% | viability [5] 95.4% | inhibition [6] 0.58% | RAM network inhibition [7] -1.4%

CCOC(=O)c1ccc(NC(=O)C2C3C=CC(C3)C2C(=O)O)cc1 (stereo not drawn)
inactive: growth inhibition [1] 5.27% | growth inhibition [2] 5.33% | viability increase [3] 0.55% | viability [4] 98.5% | viability [5] 106% | inhibition [6] 0.29% | RAM network inhibition [7] 1.09%

O=C(COC(=O)c1cnccn1)c1ccc2c(c1)CCCC2
inactive: growth inhibition [1] -11.3% | growth inhibition [2] -17.1% | viability increase [3] -1.19% | viability [4] 91.9% | viability [5] 88.6% | inhibition [6] 1.32% | RAM network inhibition [7] 1.14%

Cc1cc(OC2CCCCC2)nc(-c2ccccc2O)n1
inactive: growth inhibition [1] -21.5% | growth inhibition [2] -17.2% | viability increase [3] -0.33% | viability [4] 87% | viability [5] 81.5% | inhibition [6] 1.9% | RAM network inhibition [7] 12.3%

Cc1n[nH]c(C)c1S(=O)(=O)N(CC(=O)N1CCc2ccccc21)c1ccc(C(C)C)cc1
inactive: growth inhibition [1] -9.99% | growth inhibition [2] 9.17% | viability increase [3] -7.59% | viability [4] 89.6% | viability [5] 83.3% | inhibition [6] 1.94% | RAM network inhibition [7] 8.57%

CCc1ccc(C2CC(c3cccc(Cl)c3)n3nc(N)nc3N2)cc1 (stereo not drawn)
inactive: growth inhibition [1] -3.09% | growth inhibition [2] 10.4% | viability increase [3] -3.92% | viability [4] 71.5% | viability [5] 65.6% | inhibition [6] 2.25% | RAM network inhibition [7] 9.11%

O=C(CCN1C(=O)c2ccccc2C1=O)N1CCN(Cc2ccc(Cl)cc2Cl)CC1
inactive: growth inhibition [1] -8.77% | growth inhibition [2] -18% | viability increase [3] 1.45% | viability [4] 98.3% | viability [5] 104% | inhibition [6] 1.12% | RAM network inhibition [7] 7.67%

CCn1c2ccccc2c2nnc(SCC(=O)c3ccccc3)nc21
inactive: growth inhibition [1] -1.37% | growth inhibition [2] 13.5% | viability increase [3] -2.35% | viability [4] 94.8% | viability [5] 90.7% | inhibition [6] 2.33% | RAM network inhibition [7] 6.1%

COc1ccc(N2Cc3cccc(C(=O)O)c3C2=O)cc1
inactive: growth inhibition [1] -17.1% | growth inhibition [2] -1.34% | viability increase [3] -0.59% | viability [4] 104% | viability [5] 101% | inhibition [6] 1.5% | RAM network inhibition [7] 0.58%

CCOC(=O)Nc1ccc2c(c1)N(C(=O)N(C)C)c1ccccc1CC2
inactive: growth inhibition [1] -8.91% | growth inhibition [2] -0.49% | viability increase [3] -1.82% | viability [4] 96.8% | viability [5] 96% | inhibition [6] -0.31% | RAM network inhibition [7] 2.67%

O=C(CSc1nnc2ccccn12)N1CCc2ccccc2C1
inactive: growth inhibition [1] -8.87% | growth inhibition [2] 0.78% | viability increase [3] -0.88% | viability [4] 99.7% | viability [5] 93.2% | inhibition [6] 1.54% | RAM network inhibition [7] 2.11%

O=C(O)C1CCC(=O)N1C1c2ccccc2Oc2ccccc21 (stereo not drawn)
inactive: growth inhibition [1] 4.23% | growth inhibition [2] 4.63% | viability increase [3] 0.41% | viability [4] 96% | viability [5] 98.9% | inhibition [6] 0.57% | RAM network inhibition [7] 5.25%

CC(NC(=O)C1CCC(=O)N1Cc1ccc(F)cc1)c1ccc2c(c1)OCCO2 (stereo not drawn)
inactive: growth inhibition [1] -1.08% | growth inhibition [2] -4.75% | viability increase [3] -1.94% | viability [4] 96.4% | viability [5] 94.9% | inhibition [6] 0.975% | RAM network inhibition [7] 4.36%

Cc1ccc(-c2nc(-c3ccccc3)no2)c(Cl)c1
inactive: growth inhibition [1] -6.6% | growth inhibition [2] -11.1% | viability increase [3] -4.72% | viability [4] 78.9% | viability [5] 78% | inhibition [6] 3.96% | RAM network inhibition [7] 3.45%
